# Compound activity from PubChem.
# Sampled rows, rich in hits. Any-hit rate of the full collection: about 2.4%.
# MT stabilizer: microtubule stabilizers in HeLa cells, primary screen, imaging, high-content imaging; HeLa tubulin immunostaining HCS, 24 h; share of cells brighter than vehicle mean+2SD; % tubulin-high responders, % at 10 µM; hit rate 0.83% among 200,000; AID 2205, 2009;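 active = plate Z-score above 3 for both tubulin-high and condensed-nucleus cell shares, with cell loss under 80%, at 10 µM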;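 also: anti alpha tubulin signal scored within the nucleus-defined area of each cell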
# bCat nuc transl: modulators of beta-catenin nuclear translocation, primary screen, imaging, HeLa cells, immunofluorescence, high-content. nuclear translocation activity, % at 5 µM. hit rate 0.3% among 190,000. AID 1665, 2009;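 active = nuclear translocation activity above 50% at 5 µM, with a well cell count of 50 or more; inconclusive = wells under 50 cells across six images, flagged as toxic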;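 also: per-cell ratio of nuclear to cytoplasmic median beta-catenin stain intensity; plate controls were DMSO negative control for no effect and GSK-3 inhibitor IX positive control for full effect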
#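 Test system: HeLa cells, endogenous beta-catenin; Compound: single 5 µM dose plus 0.02–20 µM confirmation series; Times: compound exposure 24 h at 37°C; Signal: fluorescence imaging of beta-catenin antibody stain plus DAPI; Read-out: % activation, nuclear-to-cytoplasmic median beta-catenin signal ratio per cell.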
# Insulin prom inh: inhibitors of insulin promoter-driven GFP, primary screen, imaging, TRM-6 cells, eGFP reporter, cell count; reporter expression induced with tamoxifen; inhibition, % at 2 µM; hit rate 0.9% among 130,000;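 active = inhibition above the mean plus 3 SD, with well images judged a real hit on visual review, cut at about 60% in these data, passing the limit was not always enough; inconclusive = inhibition over the cutoff but images rejected on review; inactive = inhibition not above the cutoff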
# HSV replic up: enhancers of HSV replication in host cells, fold increase, host cell viability | HSV replication augmentation in cells | maximum fold increase | hit rate 0.005% among 220,000; in the data active = maximum fold increase above about 1.5; inconclusive = no clear call, values can overlap the other calls; tested in PC3 cells
# ROMK primary: ROMK potassium channel modulators, primary screen, cell-based, thallium flux, MLSMR library; Tet-inducible ROMK, thallium flux fluorescence; actives lie on both sides; AID 1918, 2009; ATP-sensitive inward rectifier potassium channel 1 (Homo sapiens), P48048; hit rate 2% among 130,000; B-score at 10 µM;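 active = signal ratio slope over the read window, or its plate-corrected B-score, at least 3 SD from the plate mean, either direction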;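 also: B-score of the F/F0 ratio slope over 7 to 12 s after thallium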
# Target sequence (P48048 whole entry, looked up): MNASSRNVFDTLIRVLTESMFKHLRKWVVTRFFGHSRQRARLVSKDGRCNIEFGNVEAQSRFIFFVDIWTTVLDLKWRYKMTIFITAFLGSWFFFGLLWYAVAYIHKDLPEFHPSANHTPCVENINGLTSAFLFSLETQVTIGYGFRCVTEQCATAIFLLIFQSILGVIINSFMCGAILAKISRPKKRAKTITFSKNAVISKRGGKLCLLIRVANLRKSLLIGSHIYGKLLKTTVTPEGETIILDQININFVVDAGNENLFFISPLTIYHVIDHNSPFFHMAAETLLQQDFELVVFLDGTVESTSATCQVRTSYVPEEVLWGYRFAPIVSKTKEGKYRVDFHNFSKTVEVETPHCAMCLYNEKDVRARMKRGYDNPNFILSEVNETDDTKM
# ROMK retest: ROMK channel modulator hit retest, confirmation, cell-based, thallium flux, duplicate, resupplied hits. shares compounds with ROMK primary. fluorescence ratio; stronger effect = lower value. normalized thallium flux (F/F0 slope) at 10 µM. hit rate 54% among 3,000. AID 1917, 2009;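 active = Flux at 10 µM at least 3 SD below or above vehicle control mean in one or both replicates; inconclusive = no clear call, values can overlap the other calls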
# Starred values were filed as active, the others as inactive; i = inactive; u = inconclusive; x = no result shown.
SMILES,MT stabilizer,bCat nuc transl,Insulin prom inh,HSV replic up,ROMK primary,ROMK retest
O=C(Cc1cccc2ccccc12)N/N=C/c1ccncc1,2,1,x,i,-6.6*,0.08
Cc1cc(C)cc(N(C(=O)CCC(=O)Nc2ccccn2)C(C(=O)NC(C)C)c2ccc(O)cc2)c1 (stereo unspecified),3,3,x,i,0.11,x
COc1ccc(CCN2C(=S)N(C)C(=O)C2CC(=O)Nc2ccc(F)cc2)cc1 (stereo unspecified),x,-2,x,i,x,x
CCCNC(=O)c1ccccc1NC(=O)c1ccccc1SC,5,0,x,i,0.062,x
Cc1ccccc1NC(=O)CSc1nc(O)cc(=O)n1C,x,-1,x,i,-0.58,x
CC(C)CNC(=O)c1cnn2c(C(F)(F)F)cc(C(F)(F)F)nc12,x,0,x,i,x,x
COC(=O)C(Cc1ccccc1)NC(=O)c1cccc(S(=O)(=O)N(C)C)c1 (stereo unspecified),3,0,x,i,0.37,x
Cc1cc(C)c(C#N)c(Oc2ccc(F)cc2)n1,4,-2,0,i,x,0.083
O=C(COC(=O)/C=C/c1ccc(S(=O)(=O)N2CCOCC2)cc1)NCc1ccc(F)cc1,2,-2,x,i,5*,0.09
CCn1cc(C(=O)OCC(=O)c2cc(C)n(-c3ccccc3)c2C)c(=O)c2ccc(C)nc21,3,-4,-81,i,-0.36,x
S=C(NCCCn1ccnc1)Nc1cccc(Cl)c1,5,3,x,i,-0.041,x
c1ccc(CNc2ncnc3scc(-c4cccs4)c23)nc1,3,1,-8,i,-1.9,x
O=C(CN1CCN(Cc2ccccc2)CC1)Nc1ccc([N+](=O)[O-])cc1C(=O)Nc1ccccc1F,2,0,-4,i,x,0.058*
COc1ccc(S(=O)(=O)Nc2ccccn2)cc1C,2,0,x,i,0.87,x
CCCCNC(=O)/C(C#N)=C/c1cccnc1,2,1,0,i,-3.3*,0.05*
COc1ccc(CC(=O)Nc2cccc(-c3nnc(-c4ccccc4)o3)c2)cc1OC,4,x,-5,i,x,0.064*
CCc1nccn1Cc1cc(C=O)ccc1OC,3,7,x,i,-0.093,x
O=C(CCN1C(=O)c2cccnc2C1=O)NC1CCCCCC1,5,-1,-118,i,x,x
Fc1ccc(C2=NNC(=NCc3ccccc3)SC2)cc1F,2,0,-29,i,-3*,u
CCC(=O)N1CCN(c2ccccc2NC(=O)COc2cc(C)ccc2C(C)C)CC1,3,0,-37,i,-3.5*,0.066*
CCc1ccc(-c2ccc(SCC(=O)NCC3CCCO3)nn2)cc1 (stereo unspecified),4,-3,-89,i,-0.0075,x
COc1ccc(C=O)cc1COc1ccc(F)cc1F,2,x,-3,i,x,x
COC(=O)c1[nH]c2ccc(F)cc2c1NS(=O)(=O)c1ccc(OC)cc1,23*,40,-57,i,2.2,0.092
CC(=O)Nc1ccc(S(=O)(=O)N2c3ccccc3C(C)=CC2(C)C)cc1,8.6*,81*,x,i,2.1*,0.086
N#C/C(=C\c1cccnc1)C(=O)NC1CCCCC1,3,-2,-10,i,-5.3*,0.036*
SMILES,MT stabilizer,bCat nuc transl,Insulin prom inh,HSV replic up,ROMK primary,ROMK retest
FC(F)(F)c1cnc(-c2cnc(-c3ccccn3)nc2)c(Cl)c1,3,-7,-46,x,x,x
COc1ccccc1NNC(=O)c1cc(C(C)(C)C)nn1Cc1ccccc1,x,0,x,i,x,0.066*
O=C(Cc1ccccc1)Nc1ccc(N2CCOCC2)cc1,3,0,x,i,-2*,0.074
Cc1cccc2cc(CNC3CCCC3)c(Cl)nc12,1,2,x,i,-2.1,x
COc1ccc(OCC(=O)NNc2c3ccccc3nc3ccccc23)cc1,1,8,-28,i,x,u
CC(=O)N1C(C(=O)O)CSC1c1ccc(C)cc1 (stereo unspecified),2,x,x,i,x,0.072
Cn1c(=O)c([N+](=O)[O-])c(N2CCN(Cc3ccc4c(c3)OCO4)CC2)c2ccccc21,x,0,x,i,x,x
O=[N+]([O-])c1ccc2c(c1)/C(=N\O)c1ccccc1-2,x,1,x,i,-2.9*,u
CC(=O)C(Sc1ccc2nnc(-c3ccc(F)cc3)n2n1)C(C)=O,3,x,x,i,x,x
Cc1noc(NS(=O)(=O)c2ccc(N/C=C\C(=O)c3ccc(Br)cc3)cc2)c1C,1,1,7,i,6*,0.099*
CCOC(=O)N1CCC(N2CCCC(C(=O)c3cccc(OC)c3)C2)CC1 (stereo unspecified),x,1,x,i,x,x
CC1CN(C(=S)NC(=O)c2ccco2)CC(C)O1 (stereo unspecified),1,0,3,i,x,x
COC(=O)C1=C(C(=O)OC)[C@@H]2N(C)c3ccccc3[C@@]23C[C@@H](CO)N(C(=O)NCCBr)C3=N1,x,2,x,i,x,x
Cc1ccc(S(=O)(=O)NC(=O)Nc2cc(C(C)(C)C)on2)cc1,x,-2,x,i,x,x
O=C(N[C@@H](Cc1ccccc1)C(=O)NC1CCCCC1)c1ccco1,2,x,-1,x,1.9*,0.08
CC(=O)Nc1ccc(NC(=O)Cn2cnc3c(cnn3C(C)(C)C)c2=O)cc1,5,0,-431,i,0.0017,x
Cc1[nH]n2c(=O)c3c(nc2c1-c1ccc(Cl)cc1)CCC3,3,x,-65,i,-1.5,x
CCOC(=O)c1cc(-c2ccc(/C=N\n3cnnc3)o2)ccc1Cl,5,21,30,i,x,0.066*
O=C1/C(=C/c2ccc(O)c(O)c2)SC(=S)N1Nc1ccccc1,8,1,x,x,-2*,0.058*
Cc1cc(Nc2cccc(F)c2)nc(NCc2ccccc2)n1,4,-2,x,i,x,x
CN(C)c1ccnc2c[cH-]cc12.[Fe].c1ccc(-[c-]2[c-](-c3ccccc3)[c-](-c3ccccc3)[c-](-c3ccccc3)[c-]2-c2ccccc2)cc1 (stereo unspecified),x,0,x,i,x,0.066*
COc1cc(/C=C2/C(=O)NN(c3ccc(Cl)cc3)C2=O)ccc1OC(=O)c1ccco1,2,-2,21,i,-3.3*,0.071
Cn1c(-c2ccc(C=O)s2)nc2c3ccccc3c3ccccc3c21,28,x,-38,i,0.84,x
COc1ccc(CNC(=O)c2csc(Cc3ccccc3)n2)cc1,0,0,20,i,x,0.074
Cn1c(SCc2ccccn2)nc2c1c(=O)[nH]c(=O)n2C,x,0,x,i,x,x
SMILES,MT stabilizer,bCat nuc transl,Insulin prom inh,HSV replic up,ROMK primary,ROMK retest
Cc1ccc(S(=O)(=O)Nc2ccccn2)cc1[N+](=O)[O-],8,-3,x,i,-5.9*,0.076
Cc1ccc(S(=O)(=O)N2CCC(=O)N(C(COCc3ccc(Cl)cc3)Cc3ccccc3)CC2)cc1 (stereo unspecified),2,x,-95,i,-4.4*,u
CC(C)=Cc1oc2ccc([N+](=O)[O-])cc2c1N1CC(C)OC(C)C1 (stereo unspecified),4,0,-36,i,-0.45,x
Cc1cc(C2(c3ccc(O)c(C)c3)OC(=O)c3ccccc32)ccc1O,2,-1,33,i,-1.2,0.073
CCOc1ccccc1Nc1nc(N)nc(CSc2nncn2C)n1,3,x,41,i,x,x
O=C1ON=C(c2ccccc2)/C1=C/c1ccc(OS(=O)(=O)c2ccccc2)cc1,4,5,26,i,x,x
